Laboratory results as given in article PMC9653025 (Drug Design, Development and Therapy, 2022).
Read-outs that look alike come from different tables or passages of the source. Blank lines part the entries; values can stand above or below the molecule they belong to.

Key:
[1] = tested on: COX-1/COX-2; conditions: cited from earlier work
[2] = healthy subjects, single oral dose 30, 60, 90 and 200mg imrecoxib; cited from earlier work
[3] = type: in vivo, healthy Chinese subjects; conditions: single oral 100 mg imrecoxib, plasma
Procedure, shortened: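 Open-label parallel Phase I study in healthy Chinese adults aged 18–85 y, BMI 19–28 kg/m2, 1:1 sex. Single 100 mg tablet of test compound taken orally with 240 mL water after a 4 h fast. EDTA blood drawn predose and 0.5–72 h after dosing; plasma stored at −70°C. Parent compound plus hydroxyl and carboxyl metabolites measured by LC-MS/MS (C18, MRM, acetonitrile precipitation, internal standard). Non-compartmental analysis; group geometric mean ratios with 90% CI.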

[4] = Safety and tolerability; type: in vivo, healthy Chinese subjects
Procedure, shortened: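 Single 100 mg oral tablet given after fasting; subjects kept in a supervised Phase I ward until 72 h post-dose. Tolerability tracked through adverse-event monitoring, physical examinations, haematology, blood biochemistry, urinalysis and 12-lead ECG; clinical laboratory tests run in a CAP-accredited hospital laboratory. Elderly and non-elderly groups assessed in parallel.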

[5] = Elderly Group (N=9), single oral 100 mg imrecoxib
[6] = Elderly Group (N=9), single oral 100 mg imrecoxib, subjects (%)
[7] = Non-Elderly Group (N=10), single oral 100 mg imrecoxib
[8] = Non-Elderly Group (N=10), single oral 100 mg imrecoxib, subjects (%)

- Geometric Mean AUC0-∞ ([3]; Group A (N=10), non-elderly): 148 h*ng/m
- Geometric Mean AUC0-∞ ([3]; Group B (N=9), elderly): 193 h*ng/m
- Geometric Mean Ratio B/A of AUC0-t ([3]; elderly (B) / non-elderly (A)): 134%
- Geometric Mean Ratio B/A of AUC0-∞ ([3]; elderly (B) / non-elderly (A)): 130%
- Geometric Mean Ratio B/A of Cmax ([3]; elderly (B) / non-elderly (A)): 139%
Structure (SMILES): CCCN1CC(c2ccc(S(C)(=O)=O)cc2)=C(c2ccc(C)cc2)C1=O [M0, imrecoxib]
- IC50COX-1/IC50COX-2 value [1]: 6.39
- IC50COX-1/IC50COX-2 value relative to celecoxib [1]: 77%
- Dose dependence of pharmacokinetics [2]: linear dynamic characteristics
- Tmax [2]: about 2 hours
- All adverse events, Severity Grade I [4, 5]: 2
- Aspartate transaminase increased, Severity Grade I [4, 5]: 1
- Aspartate transaminase increased, Severity Grade II [4, 5]: 0
- Aspartate transaminase increased, Severity Grade III [4, 5]: 0
- Blood bilirubin increased, Severity Grade I [4, 5]: 1
- Blood bilirubin increased, Severity Grade II [4, 5]: 0
- Blood bilirubin increased, Severity Grade III [4, 5]: 0
- Blood glucose increased, Severity Grade I [4, 5]: 0
- Blood glucose increased, Severity Grade II [4, 5]: 0
- Blood glucose increased, Severity Grade III [4, 5]: 0
- White blood cell increased, Severity Grade I [4, 5]: 0
- White blood cell increased, Severity Grade II [4, 5]: 0
- White blood cell increased, Severity Grade III [4, 5]: 0
- Acute upper respiratory infection, Incidence (%) [4, 6]: 0(0.0%)
- All adverse events, Incidence (%) [4, 6]: 2(22.2%)
- Aspartate transaminase increased, Incidence (%) [4, 6]: 1(11.1%)
- Blood bilirubin increased, Incidence (%) [4, 6]: 1(11.1%)
- Blood glucose increased, Incidence (%) [4, 6]: 0(0.0%)
- Fibrinogen decreased, Incidence (%) [4, 6]: 0(0.0%)
- White blood cell increased, Incidence (%) [4, 6]: 0(0.0%)
- All adverse events, Severity Grade I [4, 7]: 2
- Aspartate transaminase increased, Severity Grade I [4, 7]: 0
- Aspartate transaminase increased, Severity Grade II [4, 7]: 0
- Aspartate transaminase increased, Severity Grade III [4, 7]: 0
- Blood bilirubin increased, Severity Grade I [4, 7]: 0
- Blood bilirubin increased, Severity Grade II [4, 7]: 0
- Blood bilirubin increased, Severity Grade III [4, 7]: 0
- Blood glucose increased, Severity Grade I [4, 7]: 1
- Blood glucose increased, Severity Grade II [4, 7]: 0
- Blood glucose increased, Severity Grade III [4, 7]: 0
- Fibrinogen decreased, Severity Grade I [4, 7]: 1
- White blood cell increased, Severity Grade I [4, 7]: 1
- White blood cell increased, Severity Grade II [4, 7]: 0
- White blood cell increased, Severity Grade III [4, 7]: 0
- Aspartate transaminase increased, Incidence (%) [4, 8]: 0(0.0%)
- Blood bilirubin increased, Incidence (%) [4, 8]: 0(0.0%)
- Severity of all the AEs ([4]; both groups, recovered without any medical intervention): mild
- Gastrointestinal, cardiovascular or renal side effects observed ([4]; both groups, single oral 100 mg imrecoxib): No concomitant gastrointestinal, cardiovascular or renal side effects
- AEs considered to be ADRs ([4]; elderly group): Increased aspartate transaminase and blood bilirubin
- Tolerability ([4]; non-elderly and elderly healthy subjects, oral): well tolerated
- AEs regarded as adverse drug reaction (ADR) ([4]; non-elderly group): increased blood glucose

Structure (SMILES): CS(=O)(=O)c1ccc(C2=C(c3ccccc3)C(=O)OC2)cc1 [rofecoxib]
- IC50COX-1/IC50COX-2 value [1]: above 213
